From ChEMBL document CHEMBL1795234, “Practical synthesis, anticonvulsant, and antimicrobial activity of N-allyl and N-propargyl di(indolyl)indolin-2-ones” (2011) come the findings set out here.

Holding throughout (type): functional
For test [1], the system named is Mus musculus. As to the kind of experiment: Anticonvulsant activity against maximum electric shock-induced seizure in Swiss albino mouse assessed as time spent in tonic flexion phase at 20 mg/kg, ip administered 30 mins before seizure induction by electroconvulsiometer analysis. The note with it: route intraperitoneal. In a few lines:
(§1)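 Inbred Swiss albino mice, both sexes, 25–30 g, 7-day adaptation, groups of 5, each used once, tested 10:00–16:00. Compound suspended in 0.5% Tween 80, 20 mg/kg ip 30 min before maximal electroshock; vehicle control group and ip phenytoin 20 mg/kg standard. Seconds spent in flexion, extensor and clonus phases recorded, mean ± SEM.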

Test [2] relates to Mus musculus. The test is described as follows: Anticonvulsant activity against maximum electric shock-induced seizure in Swiss albino mouse assessed as time spent in tonic extensor phase at 20 mg/kg, ip administered 30 mins before seizure induction by electroconvulsiometer analysis. The note with it: route intraperitoneal. The method, boiled down: as §1
The test system of the next test is Staphylococcus aureus. The test is described as follows: Antibacterial activity against methicillin-sensitive Staphylococcus aureus 22 at 20 ug/ml after 24 hrs by cup plate method. The note with it: Staphylococcus aureus, 22, 24 h; read-out: IZ. The method, boiled down: (§2)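 Cup-plate (well diffusion) on Mueller-Hinton agar; compounds at 20 µg/mL in methanol, 20 µL per well; one well with 20 µL methanol as solvent control; Amikacin standard run alike. Held in refrigerator 1 h for diffusion, then incubated 24 h at 37 °C; zone of inhibition around cup measured.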

The test system of another test is Escherichia coli. As to the kind of experiment: Antibacterial activity against Escherichia coli K12 at 20 ug/ml after 24 hrs by cup plate method. The note with it: K-12, 24 h, read-out: IZ. The method, boiled down:
as §2

Test [3] deals with Mus musculus. As to the kind of experiment: Anticonvulsant activity against maximum electric shock-induced seizure in Swiss albino mouse assessed as time spent in tonic clonus phase at 20 mg/kg, ip administered 30 mins before seizure induction by electroconvulsiometer analysis. The note with it: route intraperitoneal. In a few lines:
as §1

In another test the test system is Candida albicans. As to the kind of experiment: Antifungal activity against Candida albicans ATCC 10231 at 20 ug/ml after 24 hrs by cup plate method. The note with it: ATCC 10231, 24 h, read-out: IZ. In a few lines: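 C. albicans spores inoculated into lukewarm Sabouraud dextrose agar (pH 5.4, autoclaved 121 °C 15 min) and poured; cups filled with compound at 20 µg/mL, methanol solvent control, Ketoconazole standard. Kept refrigerated 1 h for diffusion, then incubated 24 h at 28 °C; zone of inhibition read.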

Regarding `C=CCn1cc(C2(c3cn(CC=C)c4ccccc34)C(=O)Nc3ccc([N+](=O)[O-])cc32)c2ccccc21`, the Time with Mus musculus [1] is 4.8 s; in the test with Mus musculus [2], 39.2 s; with Mus musculus [3], 3.4 s. Moreover, the zone of inhibition at 20 µg/mL with Staphylococcus aureus was determined as 10 mm; in the test on Escherichia coli it was 10 mm; in the test on Candida albicans it was 15 mm.

On to `C#CCN1C(=O)C(c2cn(CC#C)c3ccccc23)(c2cn(CC#C)c3ccccc23)c2ccccc21`, for which the Time in the test on Mus musculus [1] amounted to 5.4 s; with Mus musculus [2] it was 31.8 s; in the test on Mus musculus [3], 3.6 s. For the same compound, the zone of inhibition at 20 µg/mL in the test on Staphylococcus aureus worked out at 10 mm; with Escherichia coli, 10 mm; in the test with Candida albicans it was 12 mm.

On to `C#CCn1cc(C2(c3cn(CC#C)c4ccccc34)C(=O)N(Cc3ccccc3)c3ccccc32)c2ccccc21`, for which the Time is listed as 4.8 s with Mus musculus [1], 39.2 s in the test on Mus musculus [2] and 3.2 s with Mus musculus [3]. Besides, the results for the zone of inhibition at 20 µg/mL with Staphylococcus aureus, in the test on Escherichia coli and with Candida albicans were 15 mm, 17 mm and 13 mm, respectively.

Take `C=CCn1cc(C2(c3cn(CC=C)c4ccc(OC)cc34)C(=O)N(CC(=O)OCC)c3ccccc32)c2cc(OC)ccc21`: the Time was found to be 4.8 s in the test on Mus musculus [1], 31.6 s in the test on Mus musculus [2] and 3.4 s in the test on Mus musculus [3]. Moreover, the zone of inhibition at 20 µg/mL in the test on Staphylococcus aureus is 12 mm; with Escherichia coli, 14 mm; with Candida albicans, 10 mm.

As to `C=CCn1cc(C2(c3cn(CC=C)c4ccccc34)C(=O)Nc3ccccc32)c2ccccc21`, the Time with Mus musculus [1] came out at 5.8 s; in the test on Mus musculus [2] it was 48 s; in the test with Mus musculus [3], 3.6 s. Also, the zone of inhibition at 20 µg/mL with Staphylococcus aureus was determined as 12 mm; in the test on Escherichia coli, 12 mm; with Candida albicans, 11 mm.

Take `C#CCn1cc(C2(c3cn(CC#C)c4ccccc34)C(=O)Nc3ccccc32)c2ccccc21`: the Time with Mus musculus [1] stood at 4.8 s; in the test on Mus musculus [2] it was 39.2 s; in the test with Mus musculus [3] it was 3.2 s. Moreover, the zone of inhibition at 20 µg/mL came out at 11 mm in the test with Staphylococcus aureus, 10 mm in the test with Escherichia coli and 12 mm in the test on Candida albicans.

Turning to `C=CCn1cc(C2(c3cn(CC=C)c4ccc(OC)cc34)C(=O)Nc3ccccc32)c2cc(OC)ccc21`, the Time in the test on Mus musculus [1] stood at 4.8 s; in the test with Mus musculus [2] it was 31.8 s; with Mus musculus [3], 3.2 s. Besides, the zone of inhibition at 20 µg/mL amounted to 12 mm in the test with Staphylococcus aureus, 10 mm with Escherichia coli and 14 mm with Candida albicans.

As to `C=CCn1cc(C2(c3cn(CC=C)c4ccc(OC)cc34)C(=O)Nc3ccc(Cl)cc32)c2cc(OC)ccc21`, the Time in the test on Mus musculus [1] is listed as 5.8 s; in the test on Mus musculus [2] it was 31.6 s; in the test on Mus musculus [3] it was 3.4 s. Moreover, the zone of inhibition at 20 µg/mL is 10 mm in the test on Staphylococcus aureus, 11 mm in the test with Escherichia coli and 10 mm in the test on Candida albicans.

Regarding `C=CCn1cc(C2(c3cn(CC=C)c4ccc(OC)cc34)C(=O)Nc3ccc(Br)cc32)c2cc(OC)ccc21`, the values for the Time in the test with Mus musculus [1], in the test on Mus musculus [2] and with Mus musculus [3] were 4.8 s, 39.2 s and 3.4 s, respectively. The results for the zone of inhibition at 20 µg/mL with Staphylococcus aureus, with Escherichia coli and in the test with Candida albicans were 15 mm, 14 mm and 14 mm, respectively.

As for `NCC[C@H](O)C(=O)N[C@@H]1C[C@H](N)[C@@H](O[C@H]2O[C@H](CN)[C@@H](O)[C@H](O)[C@H]2O)[C@H](O)[C@H]1O[C@H]1O[C@H](CO)[C@@H](O)[C@H](N)[C@H]1O` [AMIKACIN], the zone of inhibition at 20 µg/mL is 17 mm with Staphylococcus aureus and 18 mm with Escherichia coli.

Regarding `CC(C)=CCn1cc(C2(c3cn(CC=C(C)C)c4ccc(Br)cc34)C(=O)Nc3ccccc32)c2cc(Br)ccc21`, the Time with Mus musculus [1] is recorded as 4.8 s; in the test with Mus musculus [2], 39.6 s; with Mus musculus [3], 3.4 s. Besides, the zone of inhibition at 20 µg/mL was determined as 14 mm in the test with Staphylococcus aureus, 12 mm in the test on Escherichia coli and 12 mm in the test with Candida albicans.

In the case of `CC(=O)N1CCN(c2ccc(OCC3COC(Cn4ccnc4)(c4ccc(Cl)cc4Cl)O3)cc2)CC1` (centres undefined) [KETOCONAZOLE], the zone of inhibition at 20 µg/mL with Candida albicans stood at 16 mm.

On to `O=C1NC(=O)C(c2ccccc2)(c2ccccc2)N1` [PHENYTOIN], for which the Time in the test on Mus musculus [1] was determined as 5.6 s; in the test on Mus musculus [2] it was 43 s; in the test with Mus musculus [3], 3.4 s.

Turning to `O=C1Nc2ccccc2C1(c1cn(C/C=C/c2ccccc2)c2ccccc12)c1cn(C/C=C/c2ccccc2)c2ccccc12`, the results for the Time in the test with Mus musculus [1], with Mus musculus [2] and in the test with Mus musculus [3] were 4.8 s, 39.6 s and 3.6 s, respectively. In addition, the values for the zone of inhibition at 20 µg/mL in the test with Staphylococcus aureus, in the test on Escherichia coli and in the test with Candida albicans were 10 mm, 14 mm and 13 mm, respectively.

With `C#CCN1C(=O)C(c2cn(CC=C(C)C)c3ccc(Br)cc23)(c2cn(CC=C(C)C)c3ccc(Br)cc23)c2ccccc21`, the Time with Mus musculus [1] is reported as 5.4 s; with Mus musculus [2], 31.6 s; in the test with Mus musculus [3], 2.8 s. Further, the zone of inhibition at 20 µg/mL in the test on Staphylococcus aureus was found to be 15 mm; in the test with Escherichia coli, 15 mm; with Candida albicans, 10 mm.

As for `C#CCn1c(C)c(C2(c3c(C)n(CC#C)c4ccccc34)C(=O)Nc3ccccc32)c2ccccc21`, the Time with Mus musculus [1] worked out at 5.4 s; in the test with Mus musculus [2], 31.6 s; in the test with Mus musculus [3] it was 2.8 s. The zone of inhibition at 20 µg/mL with Staphylococcus aureus, in the test on Escherichia coli and with Candida albicans was 15 mm throughout.
